# Assay outcomes: PubChem BioAssay, Broad Institute
# This is a sample that favours compounds with a hit; in the whole collection about 2.9% have one here.
# Statin myotox sup = suppressors of simvastatin-induced myotoxicity in C2C12 myotubes. ATP luminescence, 48 h; scaled: DMSO 0, geranylgeraniol control 100. rescue of ATP level, % at 7.49 µM. 0.78% of 330,000 active. AID 602340;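 active means mean ATP rescue above about 67%, or every replicate alone reaching that limit, limit read from the data, passing the limit was not always enough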;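 further: myotubes were challenged with 10 µM simvastatin during compound exposure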
# PGC1a acetyl inh = lowers PGC1a acetylation signal in U2OS cells | AlphaScreen anti-acetyl-lysine; with virally co-expressed GCN5 acetyltransferase | inhibition, % at 15.6 µM | 0.17% of 350,000 active | AID 651687;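 active means every replicate shows inhibition of at least 40%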;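 further: 0% = neutral control wells and 100% = positive control wells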
# S100A4 inh HTS = inhibitors of human S100A4 binding to myosin IIA peptide | 0.14% of 360,000 active | AID 652163 | inhibition, % at 10.7 µM | S100A4/TAMRA-MyoIIA peptide fluorescence polarization;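 active means mean inhibition of at least 70% across replicates, with every replicate also reaching that level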
# Target sequence (P26447 whole entry, looked up): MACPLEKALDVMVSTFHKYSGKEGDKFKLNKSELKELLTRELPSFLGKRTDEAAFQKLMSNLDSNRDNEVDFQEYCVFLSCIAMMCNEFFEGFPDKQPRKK
#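 Test system – S100A4 monomer (human) · Compound – single-point compound testing · Schedule – 5 min incubation before reading · Probe or stimulus – TAMRA-labelled myosin IIA heavy-chain peptide probe, 5 nM · Benchmarks – neutral control DMSO, positive control TFP · Medium – Calcium-containing HEPES buffer, pH 7.2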
# SIRT5 inh = blocks human SIRT5 desuccinylation of peptide. Q9NXA8. Purified SirT5, succinyl-peptide AMC, trypsin-coupled fluorescence. inhibition, % at 15 µM. 1.1% of 330,000 active. AID 652115; in the data active means inhibition above about 15%
# Target sequence (Q9NXA8 whole entry, looked up): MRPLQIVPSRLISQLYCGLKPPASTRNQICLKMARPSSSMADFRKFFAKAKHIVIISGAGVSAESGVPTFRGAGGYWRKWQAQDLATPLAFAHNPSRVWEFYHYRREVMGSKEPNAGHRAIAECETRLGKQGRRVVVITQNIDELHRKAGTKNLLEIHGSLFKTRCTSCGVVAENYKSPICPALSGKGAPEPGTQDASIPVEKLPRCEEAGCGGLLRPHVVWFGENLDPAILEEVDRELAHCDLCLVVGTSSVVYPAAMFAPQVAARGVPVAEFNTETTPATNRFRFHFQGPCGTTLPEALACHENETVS
# DENV2 CPE = protects cells from dengue virus 2 cytopathic effect | CPE inhibition, % at 9.99 µM | DENV2-infected cells, cytopathic effect rescue, plate reader | AID 651640 | 1.7% of 350,000 active; in the data active means CPE inhibition above about 20%, passing the limit was not always enough; tested in BHK-21 cells;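 further: 0% = median of neutral control wells and 100% = median of positive control wells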
# * hit, by the source's call; ? = inconclusive; · = not tested or not shown; ! = repeats disagree.
SMILES,Statin myotox sup,PGC1a acetyl inh,S100A4 inh HTS,SIRT5 inh,DENV2 CPE
C[C@@H]1CN([C@H](C)CO)C(=O)c2cc(NC(=O)c3ccncc3)ccc2O[C@@H](C)CCCCO[C@H]1CN(C)C,-15,-20,2,-1,85*
O=S(=O)(CS(=O)(=O)c1ccccc1Br)c1ccccc1Br,·,·,17,·,-7
COC(=O)C1=C(C)NC(C)=C(C(=O)OC)C1C1CC=CCC1 (centres undefined),123*,3,·,·,·
C[C@@H]1CN([C@@H](C)CO)S(=O)(=O)c2ccc(/C=C/c3ccccc3)cc2O[C@H]1CN(C)C(=O)NC1CCCCC1,-13,-1,-9,22*,3
O=c1[nH]c2cc(Cl)c(Cl)cc2o1,0,·,0,·,3
C[C@H](c1ccccc1)N1C[C@@H](COCc2ccccc2)Oc2cccc(Oc3ccc(C(C)(C)C)cc3)c2S1(=O)=O,·,·,22,·,85*
Cc1ccc(S(=O)(=O)NC(=O)c2ccc(Br)o2)cc1,6,-4,5,35*,7
C[C@@H]1CCCCO[C@H](CN(C)C(=O)Nc2ccc(C(F)(F)F)cc2)[C@H](C)CN([C@@H](C)CO)C(=O)c2cc(NS(=O)(=O)c3ccccc3)ccc2O1,·,-12,-7,0,40*
CC(C)(C)OC(=O)N(Cc1ccccc1)Cc1ccccc1OCc1ccc(NC(=O)C2CCC2)cc1,-25,-6,64,1,28*
COc1cccc(C(=O)N2C[C@H]3[C@@H](c4ccccc42)[C@@H](CO)N3C(=O)NC(C)C)c1,2,-6,·,3,-11
CCC1(CC)C(=O)NC(=O)NC1=Nc1cccc(OC)c1,117*,-12,·,·,·
CN1C(=O)c2cc(NC(=O)c3ccno3)ccc2OC[C@H]2O[C@@H](CC(=O)NC3Cc4ccccc4C3)CC[C@@H]21,17,2,0,9,53*
O=C(NC1CC1)c1cc(Cl)nc2ccccc12,-15,-5,13,3,0
N#C[C@H]1[C@H](c2ccccc2C2=CCCCC2)[C@H](CO)N1C(=O)C1CCOCC1,·,9,-9,17*,2
Cc1ccc(CNC(=O)C2CCC(=O)N(CCc3ccccn3)C2)s1 (centres undefined),4,·,3,-1,33*
O=C(NC1CC1)C1=C[C@@H](C2CCCCC2)C[C@@H](OCCCCO)O1,10,10,40,-3,39*!
CCC(C)C(CO)NCCCn1cnc2c(SC)ncnc21 (centres undefined),3,·,-3,26*,-5
c1cncc(Oc2cccc(Oc3cccnc3)c2)c1,108*,-7,·,·,·
COC(=O)C1=C(C)N(C)C(=NCc2cc(OC)c(OC)c(OC)c2)NC1c1ccc(Cl)cc1 (centres undefined),·,·,-1,·,-6
C[C@@H]1CCCCO[C@H](CN(C)CC2CC2)[C@H](C)CN([C@H](C)CO)C(=O)c2cc(NC(=O)c3ccncc3)ccc2O1,-5,-11,-4,-3,?
O=C1NC[C@@H](CCCCN2CCN(Cc3ccccc3)C(=O)C2=O)N(CC2CCCCC2)C1=O,·,·,-2,-4,-6
C[C@@H]1CN([C@H](C)CO)C(=O)CCCn2cc(nn2)CO[C@H]1CN(C)C(=O)Nc1ccc(N2CCN(C)CC2)cc1,-14,10,17,9,-6
O=C(C[C@@H]1CC[C@H]2[C@@H](COC[C@@H](O)CN2C(=O)C2CCCC2)O1)NCc1ccncc1,-12,6,-37,0,-5
CN1CCN(C(=O)[C@@H]2[C@@H](CO)[C@@H]3Cn4c(ccc(C5=CCCC5)c4=O)[C@H]2N3S(C)(=O)=O)CC1,5,·,-1,-6,-6
Cc1cc(C(=O)Nc2cccc3c2O[C@H](CN(C)C(=O)NC2CCCCC2)[C@@H](C)CN([C@H](C)CO)C3=O)n(C)n1,10,-4,-6,1,37*
SMILES,Statin myotox sup,PGC1a acetyl inh,S100A4 inh HTS,SIRT5 inh,DENV2 CPE
CCn1cc(C(=O)O)c(=O)c2cnc(N3CCN(C(=S)Nc4ccccc4Cl)CC3)nc21,-4,-6,7,16*,-8
CCOC(=O)c1c(C)sc2c1N(C(=O)CN1CCOCC1)c1cc(Cl)ccc1S2,14,-26,·,·,·
CN(CC(=O)Nc1ccccc1C(=O)NC1CC1)Cc1ccccc1F,·,·,2,-4,78*
C[C@@H]1CN([C@@H](C)CO)C(=O)Cc2cc(NS(=O)(=O)c3ccc(Cl)cc3)ccc2O[C@@H]1CN(C)Cc1ccc(C(F)(F)F)cc1,?,-7,10,-6,?
O=C(Cc1cccc(NC(=O)C2CCCN(C(=O)C3CCCCC3)C2)c1)Nc1ccc(C(=O)N2CCOCC2)cc1 (centres undefined),1,4,34,3,24*
COc1ccc(S(=O)(=O)Nc2cccc3c2O[C@@H](CN(C)C(=O)Nc2c(C)noc2C)[C@@H](C)CN([C@H](C)CO)C3=O)cc1,5,-1,-3,7,?
CC(=O)N(C)C[C@@H]1Oc2ncc(C#CC(C)(C)O)cc2C(=O)N([C@H](C)CO)C[C@@H]1C,3,3,0,2,7
C[C@@H]1CN([C@H](C)CO)C(=O)Cc2cc(NS(=O)(=O)c3ccc(Cl)cc3)ccc2O[C@@H]1CN(C)CC1CCCCC1,49,4,-1,·,49*
Cc1cccc(-c2ccc([C@@H]3[C@@H](CO)N4CCCCN(C(=O)c5ccc6c(c5)OCO6)C[C@H]34)cc2)c1,3,0,4,4,-31
CC(C)CC#Cc1cnc2c(c1)C(=O)N([C@H](C)CO)C[C@@H](C)[C@@H](CN(C)Cc1cccc(F)c1)O2,-11,0,-32,4,-1
CCCNC(=O)Nc1ccc2c(c1)OC[C@H](C)N(S(C)(=O)=O)C[C@@H](C)[C@H](OC)CN(C)C2=O,·,8,6,2,-4
NC(=O)c1cc2cc(Cl)ccc2oc1=Nc1cccc(C(F)(F)F)c1,18,6,1,-1,66*
Cc1ccc(NC(=O)CSCC(=O)Nc2ccc(N3CCOCC3)cc2N2CCOCC2)cc1,-4,·,-2,10,11
